In brackets after ≈: the same amount, converted by molar mass. Activity calls are given as the source filed them. The calls are words filed in the database; no cut-off is given here.
Tests used:
[1] = test system: Candida albicans; test: Antifungal activity against Candida albicans ATCC 10231 assessed as growth inhibition at 31.25 ug/mL after 24 hrs by microplate reader analysis; format: functional; conditions: ATCC 10231, 24 h, read-out: GI
Procedure, shortened: (§1)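 96-well RPMI-1640 wells with compound at final 250–0.98 µg/mL (DMSO ≤1%). Inoculum 100 µL, 1–5 × 10³ CFU/mL, 200 µL final. Each well includes growth (DMSO, no compound) and sterility controls. % inhibition = 100 − (CTW−SCW)/(GCW−SCW) × 100, run in duplicate.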

[2] = test system: Candida tropicalis; test: Antifungal activity against Candida tropicalis assessed as growth inhibition at 31.25 ug/mL by microplate reader analysis; format: functional; conditions: read-out: GI
[3] = test system: Cryptococcus neoformans; test: Antifungal activity against Cryptococcus neoformans ATCC 32264 assessed as growth inhibition at 15.6 ug/mL after 48 hrs by microplate reader analysis; format: functional; conditions: ATCC 32264, 48 h, read-out: GI
Procedure, shortened: (§2)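 Microplate growth-inhibition assay in RPMI-1640, compound at final 250–0.98 µg/mL (DMSO ≤1%). Inoculum 1–5 × 10³ CFU/mL. Sterility and DMSO growth controls included. Percent inhibition is computed from blank-corrected OD relative to the growth control, tested in duplicate.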

[4] = test system: Aspergillus niger; test: Antifungal activity against Aspergillus niger ATCC 9029 at 0.98 to 250 ug/mL by NCCLS broth microdilution method; format: functional, organism-based
Procedure, shortened: (§3)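 MIC by broth microdilution per NCCLS M27-A3/M38-A2 in RPMI-1640 buffered to pH 7.0 with MOPS. Twofold dilutions from 250–0.98 µg/mL, final DMSO ≤1%. Inoculum 1–5 × 10³ CFU/mL. Incubated in a moist dark chamber, 30 °C for Aspergillus and 28–30 °C for dermatophytes. Read visually when control growth allowed. Endpoint is the lowest concentration giving total inhibition of visible growth (MIC100).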

[5] = test system: Candida tropicalis; test: Fungicidal activity against Candida tropicalis after 48 hrs by agar plate dilution method; format: functional
Procedure, shortened: (§4)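 MFC: after the microdilution MIC, material from each clear well was plated onto RPMI-1640 agar buffered with MOPS. Plates incubated at 30 °C and read after 48 h. MFC is the lowest concentration giving total inhibition of visible growth.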

[6] = test system: Trichophyton mentagrophytes; test: Antifungal activity against Trichophyton mentagrophytes ATCC 9972 by NCCLS broth microdilution method; format: functional; conditions: read-out: MIC100; procedure, shortened: as §3
[7] = test system: Trichophyton rubrum; test: Antifungal activity against Trichophyton rubrum CCC 110 by NCCLS broth microdilution method; format: functional; conditions: read-out: MIC100; procedure, shortened: as §3
[8] = test system: Candida albicans; test: Antifungal activity against Candida albicans ATCC 10231 assessed as growth inhibition at 62.5 ug/mL after 24 hrs by microplate reader analysis; format: functional; conditions: ATCC 10231, 24 h, read-out: GI; procedure, shortened: as §1
[9] = test system: Candida tropicalis; test: Antifungal activity against Candida tropicalis assessed as growth inhibition at 15.6 ug/mL by microplate reader analysis; format: functional; conditions: read-out: GI
[10] = test system: Candida tropicalis; test: Antifungal activity against Candida tropicalis after 48 hrs by NCCLS broth microdilution method; format: functional; conditions: read-out: MIC100
Procedure, shortened: (§5)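 Yeast MIC by NCCLS M27-A3 broth microdilution in RPMI-1640 buffered to pH 7.0 with MOPS. Twofold dilutions of 250–0.98 µg/mL, final DMSO ≤1%. Inoculum 1–5 × 10³ CFU/mL. Incubated at 30 °C in a moist dark chamber. Read visually at 48 h. MIC100 is the lowest concentration with no visible growth versus drug-free control.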

[11] = test system: Cryptococcus neoformans; test: Antifungal activity against Cryptococcus neoformans ATCC 32264 after 48 hrs by NCCLS broth microdilution method; format: functional; conditions: ATCC 32264, 48 h, read-out: MIC100; procedure, shortened: as §5
[12] = test system: Candida albicans; test: Antifungal activity against Candida albicans ATCC 10231 assessed as growth inhibition at 15.6 ug/mL after 24 hrs by microplate reader analysis; format: functional; conditions: ATCC 10231, 24 h, read-out: GI; procedure, shortened: as §1
[13] = test system: Aspergillus fumigatus; test: Antifungal activity against Aspergillus fumigatus ATCC 26934 at 0.98 to 250 ug/mL by NCCLS broth microdilution method; format: functional, organism-based; procedure, shortened: as §3
[14] = test system: Cryptococcus neoformans; test: Antifungal activity against Cryptococcus neoformans ATCC 32264 assessed as growth inhibition at 62.5 ug/mL after 48 hrs by microplate reader analysis; format: functional; conditions: ATCC 32264, 48 h, read-out: GI; procedure, shortened: as §2
[15] = test system: Candida tropicalis; test: Antifungal activity against Candida tropicalis assessed as growth inhibition at 7.8 ug/mL by microplate reader analysis; format: functional; conditions: read-out: GI
[16] = test system: Candida albicans; test: Antifungal activity against Candida albicans ATCC 10231 assessed as growth inhibition at 250 ug/mL after 24 hrs by microplate reader analysis; format: functional; conditions: ATCC 10231, 24 h, read-out: GI; procedure, shortened: as §1
[17] = test system: Candida albicans; test: Fungicidal activity against Candida albicans ATCC 10231 after 48 hrs by agar plate dilution method; format: functional; conditions: ATCC 10231, 48 h; procedure, shortened: as §4
[18] = test system: Candida tropicalis; test: Antifungal activity against Candida tropicalis assessed as growth inhibition at 62.5 ug/mL by microplate reader analysis; format: functional; conditions: read-out: GI
[19] = test system: Cryptococcus neoformans; test: Antifungal activity against Cryptococcus neoformans ATCC 32264 assessed as growth inhibition at 125 ug/mL after 48 hrs by microplate reader analysis; format: functional; conditions: ATCC 32264, 48 h, read-out: GI; procedure, shortened: as §2
[20] = test system: Candida tropicalis; test: Antifungal activity against Candida tropicalis assessed as growth inhibition at 3.9 ug/mL by microplate reader analysis; format: functional; conditions: read-out: GI
[21] = Acute toxicity in bony fish assessed as mortality at 5 ug/mL after 96 hrs; conditions: actinopterygii; read-out: Activity
Procedure, shortened: (§6)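 Guppy (Poecilia reticulata) acute static exposure: 10 fish per concentration in 2 L wide-mouthed jars holding the test solution. Compounds were added from […] to give the final concentrations. Dead fish were counted and removed every 24 h, with general condition noted; percentage mortality was scored at 96 h. Two experiments, each in triplicate.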

[22] = test system: Cryptococcus neoformans; test: Fungicidal activity against Cryptococcus neoformans ATCC 32264 after 48 hrs by agar plate dilution method; format: functional; conditions: ATCC 32264, 48 h; procedure, shortened: as §4
[23] = test system: Cryptococcus neoformans; test: Antifungal activity against Cryptococcus neoformans ATCC 32264 assessed as growth inhibition at 7.8 ug/mL after 48 hrs by microplate reader analysis; format: functional; conditions: ATCC 32264, 48 h, read-out: GI; procedure, shortened: as §2
[24] = Acute toxicity in bony fish assessed as mortality at 35 ug/mL after 96 hrs; conditions: actinopterygii; read-out: Activity; procedure, shortened: as §6
[25] = test system: Candida albicans; test: Antifungal activity against Candida albicans ATCC 10231 assessed as growth inhibition at 7.8 ug/mL after 24 hrs by microplate reader analysis; format: functional; conditions: ATCC 10231, 24 h, read-out: GI; procedure, shortened: as §1
[26] = test system: Nannizzia gypsea; test: Fungicidal activity against Microsporum gypseum CCC 115 after 48 hrs by agar plate dilution method; format: functional; conditions: CCC 115, 48 h; procedure, shortened: as §4
[27] = test system: Cryptococcus neoformans; test: Antifungal activity against Cryptococcus neoformans ATCC 32264 assessed as growth inhibition at 31.25 ug/mL after 48 hrs by microplate reader analysis; format: functional; conditions: ATCC 32264, 48 h, read-out: GI; procedure, shortened: as §2
[28] = test system: Candida albicans; test: Antifungal activity against Candida albicans ATCC 10231 after 24 hrs by microplate reader analysis; format: functional; conditions: ATCC 10231, 24 h; procedure, shortened: as §1
[29] = test system: Trichophyton mentagrophytes; test: Fungicidal activity against Trichophyton mentagrophytes ATCC 9972 after 48 hrs by agar plate dilution method; format: functional; conditions: ATCC 9972, 48 h; procedure, shortened: as §4
[30] = test system: Trichophyton rubrum; test: Fungicidal activity against Trichophyton rubrum CCC 110 after 48 hrs by agar plate dilution method; format: functional; conditions: CCC 110, 48 h
Procedure, shortened: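 Samples from each clear well of the MIC broth microdilution tray were plated onto RPMI-1640 agar buffered with MOPS. That tray had compounds twofold diluted in RPMI (pH 7.0, MOPS) from 250–0.98 µg/mL with inoculum of 1–5 × 10³ CFU/mL, incubated at 28–30 °C for dermatophytes. Plates were incubated at 30 °C and read at 48 h. MFC was taken as the lowest concentration giving total inhibition of visible growth.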

[31] = test system: Cryptococcus neoformans; test: Antifungal activity against Cryptococcus neoformans ATCC 32264 after 48 hrs by microplate reader analysis; format: functional; conditions: ATCC 32264, 48 h; procedure, shortened: as §2
[32] = test system: Candida albicans; test: Antifungal activity against Candida albicans ATCC 10231 assessed as growth inhibition at 125 ug/mL after 24 hrs by microplate reader analysis; format: functional; conditions: ATCC 10231, 24 h, read-out: GI; procedure, shortened: as §1
[33] = test system: Aspergillus flavus; test: Antifungal activity against Aspergillus flavus ATCC 9170 at 0.98 to 250 ug/mL by NCCLS broth microdilution method; format: functional, organism-based; procedure, shortened: as §3
[34] = test system: Candida tropicalis; test: Antifungal activity against Candida tropicalis assessed as growth inhibition at 125 ug/mL by microplate reader analysis; format: functional; conditions: read-out: GI
[35] = test system: Cryptococcus neoformans; test: Antifungal activity against Cryptococcus neoformans ATCC 32264 assessed as growth inhibition at 250 ug/mL after 48 hrs by microplate reader analysis; format: functional; conditions: ATCC 32264, 48 h, read-out: GI; procedure, shortened: as §2
[36] = test system: Candida albicans; test: Antifungal activity against Candida albicans ATCC 10231 assessed as growth inhibition at 3.9 ug/mL after 24 hrs by microplate reader analysis; format: functional; conditions: ATCC 10231, 24 h, read-out: GI; procedure, shortened: as §1
[37] = test system: Candida albicans; test: Antifungal activity against Candida albicans ATCC 10231 after 48 hrs by NCCLS broth microdilution method; format: functional; conditions: ATCC 10231, 48 h, read-out: MIC100; procedure, shortened: as §5
[38] = test system: Cryptococcus neoformans; test: Antifungal activity against Cryptococcus neoformans ATCC 32264 assessed as growth inhibition at 3.9 ug/mL after 48 hrs by microplate reader analysis; format: functional; conditions: ATCC 32264, 48 h, read-out: GI; procedure, shortened: as §2
[39] = test system: Candida tropicalis; test: Antifungal activity against Candida tropicalis assessed as growth inhibition at 250 ug/mL by microplate reader analysis; format: functional; conditions: read-out: GI
[40] = test system: Candida tropicalis; test: Antifungal activity against Candida tropicalis by microplate reader analysis; format: functional
[41] = test system: Nannizzia gypsea; test: Antifungal activity against Microsporum gypseum CCC 115 by NCCLS broth microdilution method; format: functional; conditions: read-out: MIC100; procedure, shortened: as §3

In the case of `COc1nc(N)c(N=O)c(Nc2ccccc2)n1`, the inhibition of growth at 31.25 µg/mL [1] was 100%, the inhibition of growth at 31.25 µg/mL [2] was 100% and the inhibition of growth at 15.6 µg/mL [3] was 100%. For the same compound, the Activity [4] was “inactive”, the MFC [5] was 31.2 µg/mL (≈ 127 µM) and the MIC [6] was 125 µg/mL (≈ 510 µM). For the same compound, the MIC [7] was 125 µg/mL (≈ 510 µM), the inhibition of growth at 62.5 µg/mL [8] was 100% and the inhibition of growth at 15.6 µg/mL [9] was 88.2%. The MIC [10] was 31.2 µg/mL (≈ 127 µM), the MIC [11] was 15.6 µg/mL (≈ 63.6 µM) and the inhibition of growth at 15.6 µg/mL [12] was 98.1%. For the same compound, the Activity [13] was “inactive”, the inhibition of growth at 62.5 µg/mL [14] was 100% and the inhibition of growth at 7.8 µg/mL [15] was 87.2%. The inhibition of growth at 250 µg/mL [16] was 100%, the MFC [17] was 31.2 µg/mL (≈ 127 µM) and the inhibition of growth at 62.5 µg/mL [18] was 100%. For the same compound, the inhibition of growth at 125 µg/mL [19] was 100%, the inhibition of growth at 3.9 µg/mL [20] was 4.1% and the mortality at 96 h, 5 ug/mL [21] was 0%. For the same compound, the MFC [22] was 62.5 µg/mL (≈ 255 µM), the inhibition of growth at 7.8 µg/mL [23] was 91.2% and the mortality at 96 h, 35 ug/mL [24] was 0%. It also gave an inhibition of growth at 7.8 µg/mL [25] of 85%, an MFC [26] of 62.5 µg/mL (≈ 255 µM) and an inhibition of growth at 31.25 µg/mL [27] of 100%. The MIC50 [28] was 7.8 µg/mL (≈ 31.8 µM), the MFC [29] was 250 µg/mL (≈ 1020 µM) and the MFC [30] was 250 µg/mL (≈ 1020 µM). For the same compound, the MIC50 [31] was 1.95 µg/mL (≈ 7.95 µM), the inhibition of growth at 125 µg/mL [32] was 100% and the Activity [33] was “inactive”. For the same compound, the inhibition of growth at 125 µg/mL [34] was 100%, the inhibition of growth at 250 µg/mL [35] was 100% and the inhibition of growth at 3.9 µg/mL [36] was 4.7%. The MIC [37] was 31.2 µg/mL (≈ 127 µM), the inhibition of growth at 3.9 µg/mL [38] was 76.2% and the inhibition of growth at 250 µg/mL [39] was 100%. It also gave an MIC50 [40] of 7.8 µg/mL (≈ 31.8 µM) and an MIC [41] of 62.5 µg/mL (≈ 255 µM).
